{"source": "ChEMBL document CHEMBL4118180", "about": "“Design, synthesis and evaluation of photoactivatable derivatives of microtubule (MT)-active [1,2,4]triazolo[1,5-a]pyrimidines” (Bioorg Med Chem Lett, 2018)", "assay_type_in_all_cases": "cell-based", "details_in_all_cases": "Homo sapiens", "key": {"HEK293 [1]": {"test_system": "HEK293", "assay": "Induction of microtubule stabilization in HEK293 cells assessed as increase in acetylated alpha tubulin levels at 1 uM after 4 hrs by ELISA relative to control", "in_short": "(§1)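 HEK-293 cells were exposed to the test compound at 1 or 10 μM for 4 h. Acetylated α-tubulin and total α-tubulin were then measured by ELISA in cell lysates. Levels are expressed relative to vehicle-treated control cells, as the average and SD of triplicate assays. Significance was tested by one-way ANOVA with Dunnett's post-hoc test. Changes in α-tubulin below 15% are treated as assay-to-assay variability.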"}, "HEK293 [2]": {"test_system": "HEK293", "assay": "Induction of microtubule stabilization in HEK293 cells assessed as increase in acetylated alpha tubulin levels at 10 uM after 4 hrs by ELISA relative to control", "in_short": "as §1"}, "HEK293 [3]": {"test_system": "HEK293", "assay": "Induction of microtubule disruption in HEK293 cells assessed as total alpha tubulin levels at 1 uM after 4 hrs by ELISA relative to control", "in_short": "as §1"}, "HEK293 [4]": {"test_system": "HEK293", "assay": "Induction of microtubule disruption in HEK293 cells assessed as total alpha tubulin levels at 10 uM after 4 hrs by ELISA relative to control", "in_short": "as §1"}, "HEK293 [5]": {"test_system": "HEK293", "assay": "Induction of microtubule disruption in HEK293 cells assessed as total alpha tubulin levels after 4 hrs by ELISA relative to control", "in_short": "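Total α-tubulin was measured by ELISA in lysates of HEK-293 cells after 4 h incubation with the test compound. Levels are expressed relative to vehicle-treated control cells. Significance was assessed by one-way ANOVA with Dunnett's post-hoc analysis.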"}}, "note": "Calls of active or inactive are those of the source. The rule behind the calls is not given here.", "data": [{"smiles": "C[C@H](Nc1c(-c2c(F)cc(OCCCN(C)C)cc2F)c(Cl)nc2ncnn12)C1(C)N=N1", "values": [{"measurement": "fold change (FC)", "setting": "HEK293 [1]", "value": 6.7}, {"measurement": "fold change (FC)", "setting": "HEK293 [2]", "value": 0.28}, {"measurement": "fold change (FC)", "setting": "HEK293 [3]", "value": 0.69}, {"measurement": "fold change (FC)", "setting": "HEK293 [4]", "value": 0.78}]}, {"smiles": "C[C@H](Nc1c(-c2c(F)cc(F)cc2F)c(N=[N+]=[N-])nc2ncnn12)C(F)(F)F", "values": [{"measurement": "Activity", "setting": "HEK293 [1]", "value": "inactive"}, {"measurement": "Activity", "setting": "HEK293 [2]", "value": "inactive"}]}, {"smiles": "CC1(CNc2c(-c3c(F)cc(F)cc3F)c(Cl)nc3ncnn23)N=N1", "values": [{"measurement": "fold change (FC)", "setting": "HEK293 [1]", "value": 1.56}, {"measurement": "fold change (FC)", "setting": "HEK293 [2]", "value": 3.42}, {"measurement": "fold change (FC)", "setting": "HEK293 [3]", "value": 1.08}, {"measurement": "fold change (FC)", "setting": "HEK293 [4]", "value": 1.03}]}, {"smiles": "CN(C)CCCOc1cc(F)c(-c2c(Cl)nc3ncnn3c2NCC2(C)N=N2)c(F)c1", "values": [{"measurement": "Activity", "setting": "HEK293 [5]", "value": "Dose-dependent effect"}, {"measurement": "fold change (FC)", "setting": "HEK293 [1]", "value": 10.5}, {"measurement": "fold change (FC)", "setting": "HEK293 [2]", "value": 0.29}, {"measurement": "fold change (FC)", "setting": "HEK293 [3]", "value": 0.36}, {"measurement": "fold change (FC)", "setting": "HEK293 [4]", "value": 0.19}]}, {"smiles": "C[C@H](Nc1c(-c2c(F)cc(F)cc2F)c(Cl)nc2ncnn12)C1(C)N=N1", "values": [{"measurement": "fold change (FC)", "setting": "HEK293 [2]", "value": 1.85}, {"measurement": "fold change (FC)", "setting": "HEK293 [4]", "value": 0.94}]}, {"smiles": "C[C@@H](Nc1c(-c2c(F)cc(OCCCN(C)C)cc2F)c(Cl)nc2ncnn12)C1(C)N=N1", "values": [{"measurement": "Activity", "setting": "HEK293 [5]", "value": "Dose-dependent effect"}, {"measurement": "fold change (FC)", "setting": "HEK293 [1]", "value": 21.7}, {"measurement": "fold change (FC)", "setting": "HEK293 [2]", "value": 0.93}, {"measurement": "fold change (FC)", "setting": "HEK293 [3]", "value": 0.73}, {"measurement": "fold change (FC)", "setting": "HEK293 [4]", "value": 1.01}]}, {"smiles": "CO[C@@H]1C[C@H]2CC[C@@H](C1)N2c1c(-c2c(F)cc(F)cc2F)c(Cl)nc2ncnn12", "values": [{"measurement": "fold change (FC)", "setting": "HEK293 [1]", "value": 3.65}, {"measurement": "fold change (FC)", "setting": "HEK293 [2]", "value": 7.43}, {"measurement": "fold change (FC)", "setting": "HEK293 [3]", "value": 1.12}, {"measurement": "fold change (FC)", "setting": "HEK293 [4]", "value": 1.38}]}, {"smiles": "[N-]=[N+]=Nc1c(-c2c(F)cc(F)cc2F)c(Cl)nc2ncnn12", "values": [{"measurement": "Activity", "setting": "HEK293 [1]", "value": "inactive"}, {"measurement": "Activity", "setting": "HEK293 [2]", "value": "inactive"}]}, {"smiles": "C[C@H](Nc1c(-c2c(F)cc(OCCCNC(=O)c3ccc(C4(C(F)(F)F)N=N4)cc3)cc2F)c(Cl)nc2ncnn12)C(F)(F)F", "values": [{"measurement": "fold change (FC)", "setting": "HEK293 [1]", "value": 1.3}, {"measurement": "fold change (FC)", "setting": "HEK293 [2]", "value": 3.65}, {"measurement": "fold change (FC)", "setting": "HEK293 [3]", "value": 1.31}, {"measurement": "fold change (FC)", "setting": "HEK293 [4]", "value": 0.88}]}, {"smiles": "C[C@@H](Nc1c(-c2c(F)cc(F)cc2F)c(Cl)nc2ncnn12)C1(C)N=N1", "values": [{"measurement": "fold change (FC)", "setting": "HEK293 [1]", "value": 1.42}, {"measurement": "fold change (FC)", "setting": "HEK293 [2]", "value": 4.28}, {"measurement": "fold change (FC)", "setting": "HEK293 [3]", "value": 0.92}, {"measurement": "fold change (FC)", "setting": "HEK293 [4]", "value": 0.89}]}, {"smiles": "CNCCCOc1cc(F)c(-c2c(Cl)nc3ncnn3c2N[C@@H](C)C(F)(F)F)c(F)c1", "values": [{"measurement": "fold change (FC)", "setting": "HEK293 [1]", "value": 7.07}, {"measurement": "fold change (FC)", "setting": "HEK293 [2]", "value": 0.1}, {"measurement": "fold change (FC)", "setting": "HEK293 [3]", "value": 0.51}, {"measurement": "fold change (FC)", "setting": "HEK293 [4]", "value": 0.14}]}, {"smiles": "C[C@H](Nc1c(-c2c(F)cc(OCCCN(C)C)cc2F)c(Cl)nc2ncnn12)C(F)(F)F", "values": [{"measurement": "fold change (FC)", "setting": "HEK293 [1]", "value": 5.83}, {"measurement": "fold change (FC)", "setting": "HEK293 [2]", "value": 0.3}, {"measurement": "fold change (FC)", "setting": "HEK293 [3]", "value": 0.29}, {"measurement": "fold change (FC)", "setting": "HEK293 [4]", "value": 0.14}]}]}
